Measurements taken from ChEMBL document CHEMBL4382201 (J Med Chem, 2018).
pIC50: −log10 of the molar value. Converted amounts (≈) assume the structure as drawn. The source made the active and inactive calls. No cut-off for these calls is given here.

Experiments:
[1] = Drug level in DMSO-d6/PBS buffer treated with (3-(((2-Amino-3-methoxy-3-oxopropyl)thio)methyl)-4-(bis(2-chloroethyl)amino)phenyl)boronic Acid assessed as compound formation after 10 days in presence of GSH by IT-TOF mass analysis; format: physicochemical; settings: 240 h
[2] = Drug level in DMSO-d6/PBS buffer treated with 4-(bis(2-chloroethyl)amino)phenylboronic acid assessed as compound formation after 10 days in presence of GSH by IT-TOF mass analysis; format: physicochemical; settings: 240 h
MDA-MB-468 [3] = assay: Growth inhibition of human MDA-MB-468 cells after 48 hrs by […]; format: functional, cell-based; settings: MDA-MB-468, 48 h
dsDNA [4] = assay: Induction of DNA-interstanded-cross-link formation in [32P]-labeled 49-mer duplex DNA (unknown origin) at 1 mM in absence of H2O2 after 16 hrs by PAGE relative to control; format: functional
How it was run: (§1)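 A 32P-labelled 49-mer, annealed with 1.5 equiv complement (65 °C for 3 min in 10 mM potassium phosphate pH 7, 100 mM NaCl, then slow cooling), was used at 1.0 µM before final dilution. Duplex was mixed with compound (final 1 mM), NaCl and potassium phosphate pH 8, with or without H2O2. Incubation 16 h at room temperature, formamide quench, then 20% denaturing PAGE.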

[5] = Chemical stability of the compound in 90% DMSO/PBS buffer assessed as compound remaining at pH 6 in presence of GSH; format: physicochemical
How it was run: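 Compound and GSH at a 1:2 ratio in DMSO-d6/PBS 9:1, pH 6.0, at room temperature. Compound-only and GSH-only samples served as controls. Intact compound was monitored by NMR.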

[6] = Solubility of the compound in 50% DMSO/PBS buffer at 10 mM pH 6 after 3 to 10 days by NMR analysis; format: physicochemical; settings: pH 6, 10000 µM
CCRF-CEM = assay: Growth inhibition of human CCRF-CEM cells after 48 hrs by SRB assay; format: functional
How it was run: (§2)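 NCI-60 five-dose screen at 100 µM, 10 µM, 1 µM, 100 nM and 10 nM. Incubation 48 h at 37 °C, 5% CO2, 100% humidity. Growth was expressed relative to the no-drug control and to the time-zero cell number, and GI50 was derived from these values.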

SK-OV-3 = assay: Growth inhibition of human SKOV3 cells after 48 hrs by SRB assay; format: functional; settings: SK-OV-3, 48 h; how it was run: as §2
[7] = Chemical stability of the compound in 50% DMSO/PBS buffer assessed as compound remaining at pH 6 in presence of GSH after 48 hrs; format: physicochemical; settings: 50% DMSO/PBS buffer with GSH, read-out: Stability
How it was run: (§3)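 Compound with GSH in DMSO-d6/PBS buffer 1:1, pH 6. Intact compound was followed by NMR over 24-48 h.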

[8] = Drug metabolism in DMSO-d6/PBS buffer assessed as 1-(2-hydroxyethyl)-5-(methoxycarbonyl)-1,2,3,4,5,7-hexahydrobenzo[g][1,3,6]thiadiazonin-9-ylboronic acid formation after 10 days in presence of GSH by IT-TOF mass analysis
DNA [9] = assay: Induction of DNA cross-linking activity in human CLL-derived lymphocytes assessed as increase in gammaH2AX formation at 10 uM after 24 hrs by flow cytometry; format: functional, cell-based
How it was run: (§4)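 Primary CLL lymphocytes from 3 patients were treated for 24 h at 10 µM or 1 µM, depending on compound. H2AX phosphorylation (% γH2AX) was measured by flow cytometry.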

[10] = Chemical stability of the compound in 100 mM pH 6 PBS buffer assessed as compound remaining at 10 mM at room temperature after 4 days; format: physicochemical; settings: read-out: Stability
How it was run: (§5)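 Compound at 10 mM in 100 mM PBS (pH 6.0 or 7.4, prepared in D2O), diluted 9:1 with DMSO-d6. Kept at room temperature for 3-10 days. The fraction of intact compound was followed by NMR.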

[11] = Chemical stability of the compound in 50% DMSO/PBS buffer assessed as compound remaining at pH 6 in presence of GSH after 24 hrs; format: physicochemical; settings: 50% DMSO/PBS buffer with GSH, read-out: Stability; how it was run: as §3
IGROV-1 = assay: Growth inhibition of human IGROV1 cells after 48 hrs by SRB assay; format: functional; settings: IGROV-1, 48 h; how it was run: as §2
MDA-MB-468 [12] = assay: Antitumor activity against human MDA-MB-468 cells xenografted in nude CD1 mouse assessed as tumor size of initial size at 1.5 mg/kg/day, ip measured after 7 weeks (reference value: 278 to 657%); format: functional
How it was run: (§6)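 Female athymic nude mice (35 days, 20-22 g) received 2 million MDA-MB-468 cells s.c. in the flank, suspended in 1:1 matrigel/DMEM. Mice with palpable tumours were given 1.5 mg/kg i.p. or vehicle, 11 mice per group. Tumour size was measured by caliper every 7 days and body weight was recorded regularly.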

[13] = Drug metabolism in DMSO-d6/PBS buffer assessed as (S)-3-((2-amino-3-methoxy-3-oxopropylthio)methyl)-4-((2-chloroethyl)(2-hydroxyethyl)amino)phenylboronic acid formation after 10 days in presence of GSH by IT-TOF mass analysis
RPMI-8226 = assay: Growth inhibition of human RPMI8226 cells after 48 hrs by SRB assay; format: functional; settings: RPMI-8226, 48 h; how it was run: as §2
HT-29 = assay: Growth inhibition of human HT-29 cells after 48 hrs by SRB assay; format: functional; settings: HT-29, 48 h; how it was run: as §2
MDA-MB-468 [14] = assay: Growth inhibition of human MDA-MB-468 cells after 48 hrs by SRB assay; format: functional; settings: MDA-MB-468, 48 h; how it was run: as §2
[15] = Drug metabolism in DMSO-d6/PBS buffer assessed as 1-(2-chloroethyl)-5-(methoxycarbonyl)-1,2,3,4,5,7-hexahydrobenzo[g][1,3,6]thiadiazonin-9-ylboronic acid formation after 10 days in presence of GSH by IT-TOF mass analysis
[16] = Toxicity in CD1 mouse at 1.5 mg/kg/day, ip for 5 days per week measured after 3 months; format: organism-based; settings: in vivo, 120 h
How it was run: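 Mice were dosed i.p. at 1.5 mg/kg per day, 5 days per week, over three months and observed for toxicity.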

[17] = Solubility of the compound in PBS buffer at 10 mM at pH 7.4 by UV-based analysis; format: physicochemical
How it was run: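 Compound (10 mM DMSO stock) was diluted into pH 7.4 buffer (ethanolamine/KH2PO4/potassium acetate/KCl) to a final 5% DMSO. After sonication and 18 h agitation the mixture was filtered and scanned by UV at 230-800 nm. Solubility was calculated from calibration plots made in 20% acetonitrile buffer, in quadruplicate, with solubility standards on each plate.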

Lymphocyte [18] = assay: Induction of apoptosis in human CLL-derived lymphocytes up to 30000 nM after 24 hrs by Annexin V-FITC/propidium iodide-staining based flow cytometry; format: functional, cell-based
How it was run: (§7)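 Patient CLL lymphocytes isolated on Ficoll-Hypaque and held in RPMI 1640 with 10% autologous plasma at 1×10^7 cells/mL, fresh cells only. Cells were exposed to a concentration series for 24 h alongside time-matched untreated controls. Apoptosis was measured by annexin V-FITC/PI flow cytometry, at least 10,000 events per sample; each patient was analysed separately.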

MOLT-4 = assay: Growth inhibition of human MOLT4 cells after 48 hrs by SRB assay; format: functional; settings: MOLT-4, 48 h; how it was run: as §2
[19] = Toxicity in CD1 mouse xenografted with human MDA-MB-468 cells assessed as body weight change at 1.5 mg/kg/day, ip measured after 7 weeks; format: organism-based; settings: in vivo, 1176 h; how it was run: as §6
Lymphocyte [20] = assay: Induction of apoptosis in human lymphocytes at 10 uM after 24 hrs by Annexin V-FITC/propidium iodide-staining based flow cytometry; format: cell-based
How it was run: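 Normal PBMCs from 3 donors were isolated on Ficoll and treated at 10 µM. Apoptosis was measured by annexin V-FITC/PI flow cytometry against time-matched untreated controls.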

SR = assay: Growth inhibition of human SR cells after 48 hrs by SRB assay; format: functional; how it was run: as §2
SNB-75 = assay: Growth inhibition of human SNB75 cells after 48 hrs by SRB assay; format: functional; settings: SNB-75, 48 h; how it was run: as §2
K562 = assay: Growth inhibition of human K562 cells after 48 hrs by SRB assay; format: functional; settings: K562, 48 h; how it was run: as §2
[21] = Chemical stability of the compound in 100 mM pH 6 PBS buffer assessed as compound remaining at 10 mM at room temperature after 2 days; format: physicochemical; settings: read-out: Stability; how it was run: as §5
MCF7 = assay: Growth inhibition of human MCF7 cells after 48 hrs by SRB assay; format: functional; settings: MCF7, 48 h; how it was run: as §2
[22] = Chemical stability of the compound in 100 mM pH 7 PBS buffer assessed as compound remaining at 10 mM at room temperature after 4 days; format: physicochemical; settings: read-out: Stability; how it was run: as §5
[23] = Cytotoxicity against human CLL cells assessed as reduction in cell viability after 24 hrs; format: functional, cell-based; how it was run: as §7
HOP-92 = assay: Growth inhibition of human HOP92 cells after 48 hrs by SRB assay; format: functional; settings: HOP-92, 48 h; how it was run: as §2
Malme-3M = assay: Growth inhibition of human MALME-3M cells after 48 hrs by SRB assay; format: functional; how it was run: as §2
dsDNA [24] = assay: Induction of DNA-interstanded-cross-link formation in [32P]-labeled 49-mer duplex DNA (unknown origin) at 1 mM in presence of H2O2 after 16 hrs by PAGE relative to control; format: functional; how it was run: as §1
[25] = Chemical stability of the compound in 100 mM pH 7.4 PBS buffer assessed as compound remaining at 10 mM at room temperature after 2 days; format: physicochemical; settings: read-out: Stability; how it was run: as §5
DNA [26] = assay: Induction of DNA cross-linking activity in human CLL-derived lymphocytes assessed as increase in gammaH2AX formation at 1 uM after 24 hrs by flow cytometry; format: functional, cell-based; how it was run: as §4
[27] = test system: Panel NCI-60 (60 carcinoma cell lines); assay: Growth inhibition of human NCI60 cells at 10 uM after 48 hrs by SRB assay relative to control; format: functional, cell-based
How it was run: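 NCI-60 one-dose screen: cells exposed to 10 µM for 48 h at 37 °C, 5% CO2, 100% humidity. Percent growth is given relative to the no-drug control and the time-zero cell count.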

In the case of COC(=O)C1CSCc2cc(B(O)O)ccc2N(CCCl)CCN1 (stereo not given), the Drug uptake [1] was “Active”.
For OCCN(CCCl)c1ccc(B(O)O)cc1, the Drug uptake [2] was “Active”.
N[C@@H](Cc1ccc(N(CCCl)CCCl)cc1)C(=O)O [MELPHALAN] showed a pIC50 (MDA-MB-468 [3]) of 4.31 and an Activity (dsDNA [4]) of 4.9%.
With COC(=O)[C@H](N)CSCc1cc(B(O)O)ccc1N(CCCl)CCCl the Stability [5] was “Stable”, the solubility [6] was “Insoluble” and the GI50 (CCRF-CEM) was 0.54 µM. It also gave a GI50 (SK-OV-3) of 1.46 µM, a remaining at 48 h [7] of 70% and a pIC50 (MDA-MB-468 [3]) of 5.47. The Drug metabolism [8] was “Metabolite detected”, the Activity (DNA [9]) was “Active” and the remaining at 96 h, 10000 µM [10] was 85%. The remaining at 24 h [11] was 90%, the GI50 (IGROV-1) was 3.32 µM and the Activity (MDA-MB-468 [12]) was 58 - 178%. For the same molecule, the Drug metabolism [13] was “Metabolite detected”, the GI50 (RPMI-8226) was 2.62 µM and the GI50 (HT-29) was 4.03 µM. The GI50 (MDA-MB-468 [14]) was 1.49 µM, the Drug metabolism [15] was “Metabolite detected” and the Activity [16] was “Non-Toxic”. The solubility [17] was 231 µM (≈ 94.5 µg/mL), the Activity (Lymphocyte [18]) was “Active” and the GI50 (MOLT-4) was 0.6 µM. For the same molecule, the Activity [19] was “Non-Toxic”, the Activity (Lymphocyte [20]) was “Non-Toxic” and the GI50 (SR) was 0.28 µM. It also gave a GI50 (SNB-75) of 0.85 µM, a GI50 (K562) of 3.25 µM and a remaining at 48 h, 10000 µM [21] of 92%. The GI50 (MCF7) was 0.72 µM, the remaining at 96 h, 10000 µM [22] was 85% and the pIC50 [23] was 6.11 to 8.52. It also gave a GI50 (HOP-92) of 0.56 µM, a GI50 (Malme-3M) of 2.39 µM and an Activity (dsDNA [4]) of 1.5 to 15%. The Activity (dsDNA [24]) was < 65% and the remaining at 48 h, 10000 µM [25] was 92%.
For COc1cc(N(CCCl)CCCl)ccc1B1OC(C)(C)C(C)(C)O1, the pIC50 (MDA-MB-468 [3]) was 4.46, the solubility [17] was 50 µM (≈ 18.7 µg/mL) and the Activity (Lymphocyte [20]) was “Non-Toxic”. The Activity (DNA [26]) was “Active”, the Activity (dsDNA [4]) was 8% and the Activity (dsDNA [24]) was < 65%.
For CC1(C)OB(c2ccc(N(CCCl)CCCl)c([N+](=O)[O-])c2)OC1(C)C, the pIC50 (MDA-MB-468 [3]) was 4.03, the solubility [17] was 380 µM (≈ 148 µg/mL) and the “growth inhibition (GI)” value [27] was “inactive”. The Activity (dsDNA [4]) was 1.5 to 15% and the Activity (dsDNA [24]) was < 9%.
For COC(=O)C(CSCc1cc(B2OC(C)(C)C(C)(C)O2)ccc1N(CCCl)CCCl)NC(=O)OC(C)(C)C (stereo not given), the “growth inhibition (GI)” value [27] was “inactive” and the Activity (dsDNA [4]) was < 5%.
With N[C@H](Cc1cn(Cc2cc(B(O)O)ccc2N(CCCl)CCCl)c2ccccc12)C(=O)O the “growth inhibition (GI)” value [27] was “inactive”, the Activity (dsDNA [4]) was 1.5 to 15% and the Activity (dsDNA [24]) was < 65%.
